Data set [1] deals with Inhibitor of nuclear factor kappa-B kinase subunit beta (Homo sapiens) (UniProt O14920). Kind of data set: Inhibition of recombinant human full length IKKbeta assessed as residual activity at 1 uM using peptide as substrate incubated for 40 mins in presence of [gamma 33P]-ATP by radiometric scintillation counting assay relative to control. In a few lines:
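Eurofins KinaseProfiler radiometric panel, compound at 1 μM, ATP at 10 μM or within 15 μM of apparent Km. For Nek1 (1−505): 8 mM MOPS pH 7.0, 0.2 mM EDTA, 250 μM peptide, 10 mM Mg acetate, [γ-33P]-ATP, 40 min at room temperature. Stopped with 0.5% phosphoric acid, filtermat spotting, scintillation counting. Mean of two independent experiments.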

The nature of data set [2]: Permeability across apical to basolateral side in human Caco-2 cells at pH 6.5 to 7.4 by HPLC-MS/MS analysis. In kind it is ADME, cell-based. As to conditions: Caco-2, pH 6.5, read-out: permeability. The procedure, abridged:
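Commercial Caco-2 assay, apical-to-basolateral direction at pH 6.5/7.4. Permeability and percent recovery taken from HPLC-MS/MS peak area response. Propranolol, labetalol, colchicine and ranitidine run in parallel as references.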

Data set [3] in a line: Toxicity in wild-type Zebrafish embryos assessed as lethality at 30 uM measured after 72 hrs. More on the design: species or system Danio rerio. As to conditions: in vivo. In a few lines: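 Wild-type zebrafish embryos with intact chorions were selected at 4 hpf, 15 per group, in E3 medium. At 6 hpf a 10× dilution of a DMSO stock was added to give final concentrations of 0.05–30 μM. Survival was scored every 24 h by heartbeat over 120 h. The 30 μM group was run in 5 replicates and the others at least in triplicate.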

The target of data set [4] is MAP kinase-activated protein kinase 2 (Homo sapiens) (UniProt P49137). The data set is described as follows: Inhibition of recombinant human MAPKAPK2 (46 to end residues) assessed as residual activity at 1 uM using KKLNRTLSVA as substrate incubated for 40 mins in presence of [gamma-33P]-ATP by radiometric scintillation counting method relative to control. The procedure, abridged:
(§1)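 Commercial radiometric panel of 50 kinases. Each recombinant human kinase was tested at a single compound concentration of 1 μM. ATP was set within 15 μM of the apparent Km for ATP for each kinase. Residual activity is relative to control and is the mean of two independent experiments.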

Data set [5] deals with T1, Serine/threonine-protein kinase Nek1 (Homo sapiens, UniProt Q96PY6).
T1 sequence (Q96PY6 whole entry): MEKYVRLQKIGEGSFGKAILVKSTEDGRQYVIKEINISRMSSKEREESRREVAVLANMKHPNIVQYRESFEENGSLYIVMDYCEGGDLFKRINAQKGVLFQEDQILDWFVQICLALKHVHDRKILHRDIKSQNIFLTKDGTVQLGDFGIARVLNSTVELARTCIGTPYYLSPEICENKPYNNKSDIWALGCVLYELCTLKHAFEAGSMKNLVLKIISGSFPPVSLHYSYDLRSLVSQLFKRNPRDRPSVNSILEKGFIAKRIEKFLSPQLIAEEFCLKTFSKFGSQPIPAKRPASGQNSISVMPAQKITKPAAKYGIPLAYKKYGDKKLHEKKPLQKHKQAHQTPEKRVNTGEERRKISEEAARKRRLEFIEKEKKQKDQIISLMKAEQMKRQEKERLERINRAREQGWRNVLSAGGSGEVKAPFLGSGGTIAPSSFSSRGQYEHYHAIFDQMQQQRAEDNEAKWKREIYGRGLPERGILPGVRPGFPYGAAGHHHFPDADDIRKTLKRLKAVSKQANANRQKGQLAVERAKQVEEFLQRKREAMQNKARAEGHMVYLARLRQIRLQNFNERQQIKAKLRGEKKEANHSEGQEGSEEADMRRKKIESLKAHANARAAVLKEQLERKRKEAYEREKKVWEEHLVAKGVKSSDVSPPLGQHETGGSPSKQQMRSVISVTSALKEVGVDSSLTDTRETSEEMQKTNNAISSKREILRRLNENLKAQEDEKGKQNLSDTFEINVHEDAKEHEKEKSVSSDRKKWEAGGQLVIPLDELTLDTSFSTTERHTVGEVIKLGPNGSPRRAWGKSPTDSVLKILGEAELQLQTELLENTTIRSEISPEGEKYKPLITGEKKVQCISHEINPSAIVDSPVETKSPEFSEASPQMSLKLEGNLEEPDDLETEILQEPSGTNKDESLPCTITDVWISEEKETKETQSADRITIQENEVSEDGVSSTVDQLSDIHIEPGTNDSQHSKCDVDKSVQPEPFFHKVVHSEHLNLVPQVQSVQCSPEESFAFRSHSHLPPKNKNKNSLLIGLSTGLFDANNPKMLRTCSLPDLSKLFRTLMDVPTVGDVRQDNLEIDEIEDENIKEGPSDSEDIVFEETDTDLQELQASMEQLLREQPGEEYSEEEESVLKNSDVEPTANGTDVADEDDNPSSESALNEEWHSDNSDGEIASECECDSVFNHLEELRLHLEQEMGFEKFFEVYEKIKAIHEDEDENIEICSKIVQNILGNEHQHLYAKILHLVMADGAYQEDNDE
Kind of data set: Inhibition of human recombinant NEK1 (1 to 505 residues) using ULight-p70 S6K peptide as substrate incubated for 30 mins by LANCE Ultra TR-FRET assay. The procedure, abridged:
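Recombinant human Nek1 (1−505, 0.02 nM) in 50 mM HEPES pH 7.5, 1 mM EGTA, 10 mM MgCl2, 0.2 mM DTT, 0.01% Tween20, with 50 nM ULight-p70 S6K peptide and 60 μM ATP, 30 min at 22 °C. Stopped with EDTA plus Eu anti-phospho antibody, 1 h signal development. Ten half-log concentrations from 30 μM (10 μM for some) to 1 nM. Mean of two experiments.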
On the technique in general: TR-FRET usually uses a lanthanide donor and a delayed reading to cut background.

Data set [6] deals with Epidermal growth factor receptor (Homo sapiens) (UniProt P00533). The data set is described as follows: Inhibition of human recombinant EGFR (696 to end residues) assessed as residual activity at 1 uM using poly(Glu, Tyr) 4:1 as substrate incubated for 40 mins in presence of [gamma 33P]-ATP by radiometric scintillation counting assay relative to control. In a few lines: as §1

The target of data set [7] is Tyrosine-protein kinase receptor TYRO3 (Homo sapiens) (UniProt Q06418). The data set is described as follows: Inhibition of human RSE (451 to end residues) assessed as residual activity at 1 uM using KVEKIGEGTYGVVYK as substrate measured after 40 mins in presence of [gamma33P]ATP by radiometric scintillation counting method relative to control. In a few lines: as §1

Data set [8] in a line: Toxicity in fluorescence-labelled Zebrafish pronephron assessed as increase in growth of fluid-filled cysts at 10 to 20 uM. On the set-up: species or system Danio rerio. As to conditions: in vivo, dose 10-20 µM. The procedure, abridged:
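Wild-type embryos exposed from 6 hpf to E3/0.2% DMSO controls or 10 and 20 μM compound, in E3 with 75 μM PTU. At 48 h, 100 nM PT-Yellow for 20 min, washed, then returned to compound up to 96 h total. Anesthetized embryos imaged in agarose molds by widefield microscopy, 33 Z-slices. Tubule fluorescence and area quantified from summed deconvolved projections. n = 3–5.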

Chain of MAP kinase-activated protein kinase 2 (Homo sapiens) (P49137 whole entry, looked up): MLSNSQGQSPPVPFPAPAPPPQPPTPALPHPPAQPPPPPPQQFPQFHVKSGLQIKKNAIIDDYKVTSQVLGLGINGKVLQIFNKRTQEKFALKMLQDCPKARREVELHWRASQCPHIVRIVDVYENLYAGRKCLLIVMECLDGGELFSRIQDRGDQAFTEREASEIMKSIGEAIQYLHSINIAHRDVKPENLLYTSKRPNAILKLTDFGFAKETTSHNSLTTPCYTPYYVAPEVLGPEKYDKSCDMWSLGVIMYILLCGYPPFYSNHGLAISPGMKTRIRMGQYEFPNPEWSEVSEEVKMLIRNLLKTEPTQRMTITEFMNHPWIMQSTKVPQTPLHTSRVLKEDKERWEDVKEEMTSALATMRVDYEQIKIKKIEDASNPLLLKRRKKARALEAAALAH
Chain of Inhibitor of nuclear factor kappa-B kinase subunit beta (Homo sapiens) (O14920 whole entry): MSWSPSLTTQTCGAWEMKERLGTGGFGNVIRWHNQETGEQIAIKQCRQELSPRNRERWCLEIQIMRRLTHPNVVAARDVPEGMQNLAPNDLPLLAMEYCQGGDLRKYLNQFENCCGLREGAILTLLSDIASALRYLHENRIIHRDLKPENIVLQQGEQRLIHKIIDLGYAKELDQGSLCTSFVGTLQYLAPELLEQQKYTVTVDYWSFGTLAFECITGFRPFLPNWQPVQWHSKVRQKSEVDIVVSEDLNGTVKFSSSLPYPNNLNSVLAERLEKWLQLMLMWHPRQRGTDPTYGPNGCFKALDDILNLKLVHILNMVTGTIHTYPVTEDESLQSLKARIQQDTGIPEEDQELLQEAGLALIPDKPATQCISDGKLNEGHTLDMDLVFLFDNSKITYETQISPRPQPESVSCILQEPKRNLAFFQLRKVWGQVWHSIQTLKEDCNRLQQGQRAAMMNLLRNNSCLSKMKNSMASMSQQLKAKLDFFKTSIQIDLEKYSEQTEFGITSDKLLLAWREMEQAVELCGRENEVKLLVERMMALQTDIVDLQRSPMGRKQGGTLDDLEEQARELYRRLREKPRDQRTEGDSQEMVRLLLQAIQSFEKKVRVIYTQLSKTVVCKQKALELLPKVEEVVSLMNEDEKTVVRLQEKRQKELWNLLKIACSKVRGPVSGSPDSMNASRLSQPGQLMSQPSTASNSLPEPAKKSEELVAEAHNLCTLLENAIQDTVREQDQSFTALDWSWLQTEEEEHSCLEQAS
Chain of Epidermal growth factor receptor (Homo sapiens) (P00533 whole entry): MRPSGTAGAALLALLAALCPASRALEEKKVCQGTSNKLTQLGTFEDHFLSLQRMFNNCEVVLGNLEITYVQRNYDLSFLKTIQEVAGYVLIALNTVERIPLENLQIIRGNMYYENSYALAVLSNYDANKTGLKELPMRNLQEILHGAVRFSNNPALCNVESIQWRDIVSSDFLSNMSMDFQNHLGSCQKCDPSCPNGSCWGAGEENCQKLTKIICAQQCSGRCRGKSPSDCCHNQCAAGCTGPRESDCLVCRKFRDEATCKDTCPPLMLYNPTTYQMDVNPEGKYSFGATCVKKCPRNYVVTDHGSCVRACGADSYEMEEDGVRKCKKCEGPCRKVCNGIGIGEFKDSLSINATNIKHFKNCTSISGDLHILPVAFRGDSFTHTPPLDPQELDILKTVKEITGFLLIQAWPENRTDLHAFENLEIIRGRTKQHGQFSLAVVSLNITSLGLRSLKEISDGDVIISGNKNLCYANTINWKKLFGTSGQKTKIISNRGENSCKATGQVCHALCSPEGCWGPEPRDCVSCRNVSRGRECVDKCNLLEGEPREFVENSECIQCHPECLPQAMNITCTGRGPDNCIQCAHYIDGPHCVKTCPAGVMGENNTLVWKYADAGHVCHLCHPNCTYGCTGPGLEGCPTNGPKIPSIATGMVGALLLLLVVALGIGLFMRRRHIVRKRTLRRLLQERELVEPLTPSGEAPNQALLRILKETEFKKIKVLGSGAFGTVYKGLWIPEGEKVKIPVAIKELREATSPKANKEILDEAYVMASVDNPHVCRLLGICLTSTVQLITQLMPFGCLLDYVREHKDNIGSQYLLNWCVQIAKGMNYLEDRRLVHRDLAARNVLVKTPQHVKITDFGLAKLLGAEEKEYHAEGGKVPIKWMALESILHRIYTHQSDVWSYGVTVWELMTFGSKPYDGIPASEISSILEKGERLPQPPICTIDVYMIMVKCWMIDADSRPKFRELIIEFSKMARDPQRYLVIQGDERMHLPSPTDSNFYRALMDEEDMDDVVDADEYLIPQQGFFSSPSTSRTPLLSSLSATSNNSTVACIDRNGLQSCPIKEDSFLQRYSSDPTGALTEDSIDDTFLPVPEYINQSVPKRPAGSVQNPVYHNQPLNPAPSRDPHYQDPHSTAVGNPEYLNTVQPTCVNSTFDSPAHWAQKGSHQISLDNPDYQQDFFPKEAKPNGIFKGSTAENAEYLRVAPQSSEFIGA
Chain of Tyrosine-protein kinase receptor TYRO3 (Homo sapiens) (Q06418 whole entry): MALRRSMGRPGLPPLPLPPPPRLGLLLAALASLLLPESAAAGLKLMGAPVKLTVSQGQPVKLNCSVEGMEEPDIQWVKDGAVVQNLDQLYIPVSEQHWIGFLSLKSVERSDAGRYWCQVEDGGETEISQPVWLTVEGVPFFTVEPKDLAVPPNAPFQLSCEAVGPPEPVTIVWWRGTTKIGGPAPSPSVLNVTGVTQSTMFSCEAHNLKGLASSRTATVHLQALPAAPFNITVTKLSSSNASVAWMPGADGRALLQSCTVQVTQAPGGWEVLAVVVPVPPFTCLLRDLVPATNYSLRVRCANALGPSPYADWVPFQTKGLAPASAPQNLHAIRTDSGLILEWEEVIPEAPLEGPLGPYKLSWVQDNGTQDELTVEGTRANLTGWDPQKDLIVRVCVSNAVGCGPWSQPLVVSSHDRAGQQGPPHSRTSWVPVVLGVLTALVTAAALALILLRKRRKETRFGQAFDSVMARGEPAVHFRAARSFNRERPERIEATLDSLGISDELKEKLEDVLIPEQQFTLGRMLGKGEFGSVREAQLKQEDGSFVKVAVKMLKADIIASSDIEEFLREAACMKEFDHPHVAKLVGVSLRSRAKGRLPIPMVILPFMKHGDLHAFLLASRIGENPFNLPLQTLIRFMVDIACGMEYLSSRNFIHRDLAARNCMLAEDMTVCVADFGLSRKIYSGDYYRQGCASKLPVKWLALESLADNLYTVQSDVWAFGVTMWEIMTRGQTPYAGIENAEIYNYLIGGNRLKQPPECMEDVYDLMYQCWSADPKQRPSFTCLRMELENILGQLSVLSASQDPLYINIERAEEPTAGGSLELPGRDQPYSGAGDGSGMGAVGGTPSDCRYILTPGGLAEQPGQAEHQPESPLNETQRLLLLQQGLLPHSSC

Consider `O=S(=O)(N[C@@H](CO)Cc1c[nH]c2ccccc12)c1ccc(-c2ccnc3[nH]ccc23)cc1`, for which the Activity in data set [1] is 36.1%; in data set [3], “Toxic”; in data set [4], more than 75%; in data set [6], more than 75%; in data set [7], more than 75%; in data set [8], “Toxic”. In addition, the Papp A→B in data set [2] was found to be 3.4 ×10⁻⁶ cm/s. Besides, the IC50 (commonly the concentration that gives 50% inhibition) in data set [5] amounted to 330 nM.
